The source made the active and inactive calls. The rule behind the calls is not given here.
Tests used:
Brain [1] = test: (§1) Antioxidant activity in Wistar rat brain homogenate assessed as inhibition of FeSO4-induced lipid peroxidation preincubated with compound for 30 mins followed by FeSO4 addition and measured after 1 hrs by TBARS assay; format: functional, tissue-based
In short: (§2)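 Whole brains of adult male Wistar rats (200–250 g) were homogenized 1/10 in PBS pH 7.4 and spun at 800 rcf. The supernatant was adjusted to 2.666 mg protein/mL and preincubated with EDTA and compound in DMSO for 30 min at 37 °C. FeSO₄ (final 10 μM) was added for 1 h at 37 °C. TBA/TCA reagent was added, then heating at 80 °C, and A540 was read against a TMP standard curve. Inhibition % was calculated versus the DMSO control; α-tocopherol served as the standard. IC₅₀ came from linear regression, mean ± SEM of three experiments.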

Alpha-glucosidase = Alpha-glucosidase (Saccharomyces cerevisiae S288c, UniProt P53341+P38158+P07265); test: Inhibition of Saccharomyces cerevisiae alpha-glucosidase using p-nitrophenyl-alpha-D-glucopyranoside as substrate pre-incubated for 10 mins followed by substrate addition and measured after 15 mins by absorbance based analysis; format: protein assay
Brain [2] = test: as §1, with “peroxidation by measuring TBARS scavenging activity at 100 uM” for “peroxidation”, “absorbance based microplate reader relative to control” for “TBARS assay”; format: functional, tissue-based; design: scale not given: the % may be the effect or the level left; settings: time 90.0 min; in short: as §2
[3] = Antioxidant activity assessed as DPPH radical scavenging activity at 100 uM incubated for 30 mins in dark by absorbance based analysis relative to control; format: functional
In short: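 The compound in DMSO was mixed with DPPH in EtOH (final 100 μM). It was incubated 30 min at 37 °C with stirring in the dark, and absorbance was read at 515 nm. Scavenging % = (C − E) × 100/C against the DPPH control.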

[4] = molecular target: T1, Alpha-glucosidase (Saccharomyces cerevisiae S288c) (UniProt P53341+P38158+P07265); test: Mixed type inhibition of Saccharomyces cerevisiae alpha-glucosidase using p-nitrophenyl-alpha-D-glucopyranoside as substrate at 1 to 2 times of IC50 pre-incubated for 10 mins followed by substrate addition and measured after 15 mins by Lineweaver-Burk plot analysis; format: protein assay; settings: time 25.0 min
In short: (§3)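 The same α-glucosidase protocol was used, with enzyme and inhibitor preincubated 10 min. Reactions were started with PNPG varied from 1 to 23.1 mM at 37 °C, quenched with […] and read at 405 nm. […] Mode was assigned from Lineweaver–Burk plots.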

Mus musculus [5] = test: Anti-hyperglycemic activity in CDI mouse assessed as decrease in blood glucose level at 50 mg/kg preadministered with compound for 30 mins followed by sucrose administration and measured after 30 mins by oral sucrose tolerance test relative to control; format: functional; design: scale not given: the % may be the effect or the level left
In short: (§4)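 Sucrose 3 g kg⁻¹ given orally 30 min later. Caudal vein blood glucose measured by glucometer at 0, 0.5, 1, 1.5, 2 and 3 h; % variation of glycemia calculated relative to the 0 h level.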

Mus musculus [6] = test: Anti-hyperglycemic activity in CDI mouse assessed as reduction in blood glucose level preadministered with compound for 30 mins followed by sucrose administration and measured upto 3 hrs by oral sucrose tolerance test; format: functional, organism-based; settings: dose 50-100 mg/kg, time <= 3.5 hrs; in short: as §4
Mus musculus [7] = test: Anti-hyperglycemic activity in CDI mouse assessed as reduction in glucose AUC at 50 mg/kg measured for 7 hrs by oral glucose tolerance test; format: functional, organism-based
COS-7 = test: Cytotoxicity against African green monkey COS-7 cells at 50 uM; format: toxicity, cell-based; settings: chlorocebus aethiops, cos-7, 50 µM
Mus musculus [8] = test: Anti-hyperglycemic activity in CDI mouse assessed as reduction in blood glucose level at 100 mg/kg preadministered with compound for 30 mins followed by sucrose administration and measured upto 3 hrs by oral sucrose tolerance test relative to control; format: functional; design: scale not given: the % may be the effect or the level left; settings: time < 3.5 hrs; in short: as §4
[9] = molecular target: T1, Alpha-glucosidase (Saccharomyces cerevisiae S288c); test: Mixed type inhibition of Saccharomyces cerevisiae alpha-glucosidase using p-nitrophenyl-alpha-D-glucopyranoside as substrate at 0.5 to 1 times of IC50 pre-incubated for 10 mins followed by substrate addition and measured after 15 mins by Lineweaver-Burk plot analysis; format: protein assay; settings: time 25.0 min; in short: as §3
Mus musculus [10] = test: Anti-hyperglycemic activity in CDI mouse assessed as blood glucose concentration at 50 mg/kg preadministered with compound for 30 mins followed by sucrose administration and measured after 3 hrs by oral sucrose tolerance test relative to control; format: functional; settings: time 3.5 hrs; in short: as §4
[11] = Toxicity in CDI mouse; settings: in vivo
Mus musculus [12] = test: Anti-hyperglycemic activity in CDI mouse assessed as reduction in blood glucose level at 50 mg/kg measured for 7 hrs by oral glucose tolerance test; format: functional, organism-based
[13] = Antioxidant activity assessed as reduction in hydroxyl concentration at 10 uM by Electron Paramagnetic Resonance based spectrophotometric analysis relative to control; format: functional; design: scale not given: the % may be the effect or the level left
In short: (§5)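 Hydroxyl radicals came from a Fenton reaction: FeSO₄·7H₂O 20 μM (acid water, pH 2.5) plus H₂O₂ 200 μM, with DMPO 6000 μM spin trap in PBS pH 7.4. The compound in acetone was tested at final 106, 60, 10.66 and 3.3 μM. The DMPO–OH quartet was recorded by EPR (9.44 GHz, 8 mW, 0.1 mT modulation, 120 s sweep), and intensity was taken from the second-peak height.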

[14] = Antioxidant activity assessed as hydroxyl radical scavenging activity by measuring fluorescence intensity at 106 uM by Electron Paramagnetic Resonance based spectrophotometric analysis (reference value: 610 a.u.); format: functional
In short: (§6)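 Hydroxyl radicals generated by Fenton reaction: FeSO₄·7H₂O 20 μM (in acid water, pH 2.5) plus H₂O₂ 200 μM, with DMPO 6000 μM spin trap in PBS pH 7.4. Compound added in acetone at final 106, 60, 10.66 or 3.3 μM. The DMPO–OH quartet was recorded by EPR as the first derivative in a quartz flat cell, at 9.44 GHz, 8 mW microwave power, 0.1 mT modulation width. Intensity was taken as peak height of the second signal.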

[15] = Antioxidant activity assessed as hydroxyl radical scavenging activity by Electron Paramagnetic Resonance based spectrophotometric analysis; format: functional; settings: dose 3-106 µM; in short: as §5
[16] = Antioxidant activity assessed as hydroxyl radical scavenging activity by measuring fluorescence intensity at 10 uM by Electron Paramagnetic Resonance based spectrophotometric analysis (reference value: 610 a.u.); format: functional; in short: as §6
[17] = Antioxidant activity assessed as hydroxyl radical scavenging activity by measuring fluorescence intensity at 60 uM by Electron Paramagnetic Resonance based spectrophotometric analysis (reference value: 610 a.u.); format: functional; in short: as §6
[18] = Antioxidant activity assessed as hydroxyl radical scavenging activity by measuring fluorescence intensity at 3 uM by Electron Paramagnetic Resonance based spectrophotometric analysis (reference value: 610 a.u.); format: functional; in short: as §6
[19] = Antioxidant activity assessed as inhibition of hydroxyl radical at 106 uM by Electron Paramagnetic Resonance based spectrophotometric analysis relative to control; format: functional; in short: as §5
[20] = molecular target: T1, Alpha-glucosidase (Saccharomyces cerevisiae S288c); test: Non-competitive inhibition of Saccharomyces cerevisiae alpha-glucosidase using p-nitrophenyl-alpha-D-glucopyranoside as substrate at 1 to 2 times of IC50 pre-incubated for 10 mins followed by substrate addition and measured after 15 mins by Lineweaver-Burk plot analysis; format: protein assay; settings: time 25.0 min; in short: as §3
[21] = Rattus norvegicus, Wistar, Brain

Compound | IC50 (Brain [1]; [21]) [µM] | IC50 (Alpha-glucosidase) [µM] | Activity (Brain [2]) [%] | Activity [3] [%] | further results
COc1ccc2c(c1)/C(=C\c1ccc(O)c(OC)c1)C(=O)N(c1ccc(C(C)C)cc1)C2C(=O)NC(C)(C)C (stereo not given) | 11.3 | 31.5 | 95.4 | 69.2 | 
VITAMIN E [listing 1 of 2 here] |  |  | 79.1 | 87.4 | 
COc1cc(/C=C2/C(=O)N(c3ccc(C(C)C)cc3)C(C(=O)NC(C)(C)C)c3ccccc32)cc(OC)c1O (stereo not given) | 2.4 | > 100 | 96.8 | 37.6 | 
COc1cc(/C=C2/C(=O)N(c3ccc(C(C)C)cc3)C(C(=O)NC3CCCCC3)c3ccccc32)ccc1O (stereo not given) | 17.2 | 14.8 | 95.7 | 68 | inhibition [4]: Active; Activity (Mus musculus [5]; time 60 min, 1 h): 17%
COc1cc(/C=C2/C(=O)N(Cc3ccccc3)C(C(=O)NC3CCCCC3)c3ccccc32)cc(OC)c1O (stereo not given) | 2.2 | 61.3 | 96.8 | 36.2 | 
COc1cc(/C=C2/C(=O)N(c3ccc(F)cc3)C(C(=O)NC3CCCCC3)c3ccccc32)ccc1O (stereo not given) |  | 52.5 | 90.5 | 67.3 | 
COc1cc(/C=C2/C(=O)N(c3ccccc3)C(C(=O)NC3CCCCC3)c3ccccc32)ccc1O (stereo not given) | 19.2 | 50.5 | 95.5 | 66.8 | 
O=c1c(O)c(-c2ccc(O)c(O)c2)oc2cc(O)cc(O)c12 |  |  | 95.7 | 97.9 | 
COc1cc(/C=C2/C(=O)N(Cc3ccccc3)C(C(=O)NC3CCCCC3)c3ccccc32)ccc1O (stereo not given) |  | 50.1 | 93.1 | 77.1 | 
COc1cc(/C=C2/C(=O)N(c3ccc(O)cc3)C(C(=O)NC3CCCCC3)c3ccccc32)cc(OC)c1O (stereo not given) | 9.8 | > 100 | 98 | 33.1 | 
COc1cc(/C=C2/C(=O)N(c3ccc(F)cc3)C(C(=O)NC3CCCCC3)c3ccccc32)cc(OC)c1O (stereo not given) | 2.9 | 57.2 | 96.8 | 36.1 | 
CC(C)c1ccc(N2C(=O)/C(=C/c3ccccc3)c3ccccc3C2C(=O)NC(C)(C)C)cc1 (stereo not given) |  | 50.6 | 6.1 | 0 | 
VITAMIN E [listing 2 of 2 here] |  |  |  |  | IC50 (Brain [1]): 6.8 µM
COc1cc(/C=C2/C(=O)N(c3ccc(O)cc3)C(C(=O)NC3CCCCC3)c3ccccc32)ccc1O (stereo not given) | 22.7 | 92.8 | 96.4 | 72.2 | 
COc1cc(/C=C2/C(=O)N(c3ccc(C)cc3)C(C(=O)NC3CCCCC3)c3ccccc32)cc(OC)c1O (stereo not given) | 3.5 | 44.4 | 96.5 | 37.5 | 
COc1cc(/C=C2/C(=O)N(c3ccc(C(F)(F)F)cc3)C(C(=O)NC3CCCCC3)c3ccccc32)cc(OC)c1O (stereo not given) | 1.6 | > 100 | 99.4 | 89.9 | Activity (Mus musculus [5]; time 60.0 min): Active
COc1cc(/C=C2/C(=O)N(c3ccc(C)cc3)C(C(=O)NC3CCCCC3)c3ccccc32)ccc1O (stereo not given) |  | 30.2 | 70.7 | 72.7 | Activity (Mus musculus [6]): Dose-Dependent Effect; Activity (Mus musculus [7]): inactive; Activity (COS-7): Non-Toxic; Activity (Mus musculus [8]): 41%; inhibition [9]: Active; Activity (Mus musculus [10]): 20%; Activity [11]: Non-Toxic; Activity (Mus musculus [5]; time 60.0 min): Active; Activity (Mus musculus [12]): inactive
COc1cc(/C=C2/C(=O)N(c3ccc(C(C)C)cc3)C(C(=O)NC(C)(C)C)c3ccccc32)ccc1O (stereo not given) |  | 68 | 92.4 | 67.3 | 
COc1cc(/C=C2/C(=O)N(c3ccccc3)C(C(=O)NC3CCCCC3)c3ccccc32)cc(OC)c1O (stereo not given) | 4.8 | 60.1 | 97.8 | 40.6 | 
COc1cc(/C=C2/C(=O)N(c3ccc(C(C)C)cc3)C(C(=O)NC3CCCCC3)c3ccccc32)cc(OC)c1O (stereo not given) | 1.4 | 33.1 | 97.7 | 35.4 | Activity (Mus musculus [6]): Dose-Dependent Effect; Activity [13]: 25%; Flu intensity [14]: 150 a.u.; Activity [15]: Dose-Dependent Effect; Activity (Mus musculus [8]): 54%; Flu intensity [16]: 412 a.u.; Flu intensity [17]: 256 a.u.; Activity (Mus musculus [10]): 29%; Activity (Mus musculus [5]; time 60.0 min): Active; Flu intensity [18]: 464 a.u.; inhibition [19]: 76%
COc1cc(/C=C2/C(=O)N(c3ccc(C(F)(F)F)cc3)C(C(=O)NC3CCCCC3)c3ccccc32)ccc1O (stereo not given) |  | 13.7 | 64.3 | 65.9 | Activity (Mus musculus [7]): inactive; Activity (COS-7): Non-Toxic; Activity [11]: Non-Toxic; Activity (Mus musculus [5]; time 60 min, 1 h): 26%; Activity (Mus musculus [12]): inactive; inhibition [20]: Active

— ChEMBL document CHEMBL5376028, “Discovery of dual-action phenolic 4-arylidene-isoquinolinones with antioxidant and α-glucosidase inhibition activities” (RSC Med Chem, 2024)
